From ChEMBL document CHEMBL1155475, “Semisynthesis and pharmacological activities of thyroxine analogs: Development of new angiogenesis modulators” (2010)

Experiments:
Format in all cases: functional
Gallus gallus [1] = organism: Gallus gallus; experiment: Antiangiogenesis of fertilized chicken egg membrane assessed as inhibition of FGF-induced blood vessel formation at 10 ug/CAM after 48 hrs by CAM assay
Procedure, shortened: (§1)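 Chick chorioallantoic membrane model. Filter disks are soaked in 3 mg/mL cortisone acetate in 95% ethanol, air-dried, then saturated with test agent, L-T4 or FGF, and placed on the CAM. Agents are tested at 10 µg/CAM. Tissue beneath the disk is harvested after 48 h and examined by stereomicroscope at 50× with digital image capture. Data are mean ± SEM, n = 8.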

Mus musculus = experiment: Stimulation of angiogenesis in Matrigel plug implanted C57BL/6 mouse assessed as increase of hemoglobin level after 14 days at 10 ug/plug by Matrigel assay
Procedure, shortened: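 Mouse subcutaneous Matrigel plug. Matrigel is kept cold and compound is added with or without agonist. Plugs are injected subcutaneously at three sites per animal, 100 µL total. On day 14 the plugs are collected, homogenized in ddH2O and centrifuged 4000 rpm for 10 min. Supernatant is mixed with Drabkin's reagent for 15–30 min, A540 is read, and hemoglobin (mg/mL) is taken from a standard curve. Three implants per mouse, n = 6 per group.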

Gallus gallus [2] = organism: Gallus gallus; experiment: Stimulation of angiogenesis of fertilized chicken egg membrane assessed as stimulation of blood vessel formation at 10 ug/CAM after 48 hrs by CAM assay; procedure, shortened: as §1

Compound	inhibition (Gallus gallus [1]) [%]	Activity (Mus musculus) [%]	Activity (Gallus gallus [2]) [%]
CCNC(Cc1cc(I)c(Oc2cc(I)c(O)c(I)c2)c(I)c1)C(=O)OCC (configuration not stated)	38	–	–
CC(C)[Si](OC(=O)C(Cc1cc(I)c(Oc2cc(I)c(OCC3CO3)c(I)c2)c(I)c1)NC(=O)OC(C)(C)C)(C(C)C)C(C)C (configuration not stated)	–	0	34
CC(C)[Si](OC(=O)C(Cc1cc(I)c(Oc2cc(I)c(O)c(I)c2)c(I)c1)NC(=O)OC(C)(C)C)(C(C)C)C(C)C (configuration not stated)	–	0	4
CC(=O)NC(Cc1cc(I)c(Oc2cc(I)c(OC(C)=O)c(I)c2)c(I)c1)C(=O)O (configuration not stated)	–	95	67
CNC(Cc1cc(I)c(Oc2cc(I)c(O)c(I)c2)c(I)c1)C(=O)O (configuration not stated)	–	87	44
CC(C)(C)OC(=O)NC(Cc1cc(I)c(Oc2cc(I)c(OCC3CO3)c(I)c2)c(I)c1)C(=O)OCC1CO1 (configuration not stated)	–	0	56
CCCC(=O)NC(Cc1cc(I)c(Oc2cc(I)c(O)c(I)c2)c(I)c1)C(=O)O (configuration not stated)	–	62	34
CCNC(Cc1cc(I)c(Oc2cc(I)c(O)c(I)c2)c(I)c1)C(=O)O (configuration not stated)	–	45	86
N[C@@H](Cc1cc(I)c(Oc2cc(I)c(O)c(I)c2)c(I)c1)C(=O)O [LEVOTHYROXINE]	–	100	88
